The target in assay [1] is Opioid receptors; mu & delta (Rattus norvegicus) (UniProt P33533+P33535). The experiment in a line: Selectivity for rat mu opioid receptor over rat delta opioid receptor. It counts as protein assay.
For assay [2], the system named is Mus musculus. Briefly: Inhibition of morphine-induced antinociception in mouse at 2.38 ng, icv after 10 mins by hot plate test. In kind it is functional. A digest of the protocol: (§1)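 Male mice received morphine 4 mg/kg sc, then test compound icv 5 min later. Hot plate at 55.0 °C; latency to hind-paw licking or shaking, baseline 15 s, cut-off 30 s, read 10 min after icv dosing. Results as %MPE. AD50 is the dose blocking 50% of morphine antinociception at 10 min; 95% confidence limits; n = 10–17 mice per point.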

Assay [3] concerns the target Mu-type opioid receptor (Rattus norvegicus, UniProt P33535). The experiment in a line: Displacement of [3H]DAMGO from mu opioid receptor in rat brain P2 synaptosome. It counts as tissue-based.
Assay [4] deals with Mu-type opioid receptor (Cavia porcellus) (UniProt P97266). Briefly: Agonist activity at mu opioid receptor in Hartley guinea pig intestine assessed as inhibition of electrically evoked myenteric plexus longitudinal muscle contractions at 10000 nM. In kind it is functional, tissue-based.
Sequence of Mu-type opioid receptor (Cavia porcellus) (P97266 whole entry): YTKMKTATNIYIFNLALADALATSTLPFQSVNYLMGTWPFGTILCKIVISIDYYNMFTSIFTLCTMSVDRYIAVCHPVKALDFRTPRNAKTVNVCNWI
Assay [5] addresses Delta-type opioid receptor (Rattus norvegicus, UniProt P33533). Briefly: Displacement of [3H]deltorphin 2 from delta opioid receptor in rat brain P2 synaptosome. In kind it is tissue-based.
Assay [6] in a line: Ratio of pA2 for delta opioid receptor in MVD to pA2 for mu opioid receptor in GPI. In kind it is functional.
The subject of another assay is Hippocampus. The experiment in a line: Inhibition of ethanol-induced frequency of spontaneous inhibitory post-synaptic currents in rat hippocampal neurons by patch clamp technique at 300 nM. It counts as functional. An outline of the steps:
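Rat hippocampal slices (300 µm), held in oxygenated ACSF 60 min at room temperature. Whole-cell patch clamp of CA1 pyramidal cells at −70 mV. GABAA IPSCs isolated with 50 µM AP5 and 20 µM DNQX. Recording periods of 10 min each: baseline, then 60 mM EtOH, then compound in EtOH. n = 6 slices; paired t-tests.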

The target in assay [7] is T1, Delta-type opioid receptor (Mus musculus, UniProt P32300). The experiment in a line: Antagonist activity at delta opioid receptor in mouse vas deferens assessed as inhibition of deltorphin 2-induced effect on muscle contractions. In kind it is functional, tissue-based. To be noted: read-out: pA2 (converted).
T1 sequence (P32300 whole entry): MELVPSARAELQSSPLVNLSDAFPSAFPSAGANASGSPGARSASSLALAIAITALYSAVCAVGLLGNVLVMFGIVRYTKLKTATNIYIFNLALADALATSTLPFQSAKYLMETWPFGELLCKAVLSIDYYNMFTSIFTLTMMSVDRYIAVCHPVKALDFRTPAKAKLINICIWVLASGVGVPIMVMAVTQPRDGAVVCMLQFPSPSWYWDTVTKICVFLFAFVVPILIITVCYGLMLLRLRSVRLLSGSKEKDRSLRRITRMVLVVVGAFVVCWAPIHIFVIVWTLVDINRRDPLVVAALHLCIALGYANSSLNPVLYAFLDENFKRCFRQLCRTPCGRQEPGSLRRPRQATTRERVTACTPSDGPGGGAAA
Assay [8] concerns the target T1, Delta-type opioid receptor. Briefly: Agonist activity at delta opioid receptor in mouse vas deferens assessed as inhibition of electrically evoked muscle contractions. In kind it is functional, tissue-based. An outline of the steps: (§2)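 Isolated tissue in organ baths of balanced physiological salt buffer, pH 7.5: male Hartley guinea pig ileum myenteric plexus longitudinal muscle (μ) or single mouse vas deferens (δ). Agonist inhibition of electrically evoked contractions; IC50 (nM) from dose–response curves, mean ± SE of five to six separate tissue preparations.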

Assay [9] concerns the target Delta-type opioid receptor (Mus musculus) (UniProt P32300). Briefly: Agonist activity at delta opioid receptor in mouse vas deferens assessed as inhibition of electrically evoked muscle contractions at 10000 nM. It counts as functional, tissue-based.
Assay [10] has as its target T2, Mu-type opioid receptor (Cavia porcellus, UniProt P97266). Briefly: Antagonist activity at mu opioid receptor in Hartley guinea pig intestine assessed as inhibition of DAMGO-induced effect on myenteric plexus longitudinal muscle contractions. In kind it is functional, tissue-based. As to conditions: read-out: pA2 (converted).
The target in assay [11] is T2, Mu-type opioid receptor. The experiment in a line: Agonist activity at mu opioid receptor in Hartley guinea pig intestine assessed as inhibition of electrically evoked myenteric plexus longitudinal muscle contractions. It counts as functional, tissue-based. A digest of the protocol:
as §2

Assay [12] has as its system Mus musculus. Briefly: Inhibition of morphine-induced spinal antinociception in intracerebroventricularly dosed mouse by tail-flick test. It counts as functional, organism-based. A digest of the protocol: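 Male mice given morphine 4 mg/kg sc, then compound icv 5 min later. Tail-flick latency measured to radiant heat, baseline 2–3 s, cut-off 8 s.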
For orientation: Thermal pain tests record how soon the animal reacts.

Assay [13] concerns Mus musculus. The experiment in a line: Inhibition of morphine-induced antinociception in mouse at 0.148 ng, icv after 10 mins by hot plate test. In kind it is functional, organism-based. An outline of the steps: as §1

The structures appear in SMILES notation. Calls of active or inactive are those of the source. Bounds are passed on as bounds.

Sequence of Mu-type opioid receptor (Rattus norvegicus, UniProt P33535) (P33535 whole entry): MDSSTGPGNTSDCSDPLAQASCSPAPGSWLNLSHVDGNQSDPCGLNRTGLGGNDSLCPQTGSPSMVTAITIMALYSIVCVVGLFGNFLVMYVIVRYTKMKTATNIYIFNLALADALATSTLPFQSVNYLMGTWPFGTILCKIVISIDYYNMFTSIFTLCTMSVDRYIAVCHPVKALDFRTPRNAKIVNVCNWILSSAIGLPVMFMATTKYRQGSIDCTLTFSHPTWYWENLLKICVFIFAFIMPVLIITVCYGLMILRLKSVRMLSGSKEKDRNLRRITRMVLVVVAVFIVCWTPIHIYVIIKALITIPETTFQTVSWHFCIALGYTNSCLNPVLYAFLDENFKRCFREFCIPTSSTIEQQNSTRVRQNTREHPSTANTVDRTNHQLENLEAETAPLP
Sequence of Delta-type opioid receptor (Mus musculus) (P32300 whole entry): as the sequence (P32300 whole entry) above
Sequence of Opioid receptors; mu & delta (Rattus norvegicus) (P33533 whole entry, looked up): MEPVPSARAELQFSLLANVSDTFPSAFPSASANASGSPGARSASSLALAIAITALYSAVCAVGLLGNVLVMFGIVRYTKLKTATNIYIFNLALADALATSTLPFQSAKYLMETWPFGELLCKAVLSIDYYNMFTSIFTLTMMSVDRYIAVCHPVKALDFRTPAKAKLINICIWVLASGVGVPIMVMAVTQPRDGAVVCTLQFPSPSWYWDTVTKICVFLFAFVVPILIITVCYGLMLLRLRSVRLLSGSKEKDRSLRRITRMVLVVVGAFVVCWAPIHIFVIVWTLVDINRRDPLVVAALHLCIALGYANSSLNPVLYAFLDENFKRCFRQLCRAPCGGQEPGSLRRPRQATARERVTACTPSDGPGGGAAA
Sequence of Opioid receptors; mu & delta (Rattus norvegicus) (P33535 whole entry, looked up): as the sequence (P33535 whole entry) above
Sequence of Delta-type opioid receptor (Rattus norvegicus, UniProt P33533) (P33533 whole entry): as the sequence (P33533 whole entry, looked up) above
T2 sequence (P97266 whole entry): as the sequence (P97266 whole entry) above

Take `C=CCNC(=O)[C@H](Cc1ccccc1)NC(=O)[C@H](Cc1ccccc1)NC(=O)[C@@H]1CCCN1C(=O)[C@H](Cc1ccc(O)cc1)NCC=C`: the Ratio Ki in assay [1] turned out to be 6.

In the assay with Mus musculus [2], `C=CCN1CC[C@]23c4c5ccc(O)c4O[C@H]2C(=O)CC[C@@]3(O)[C@H]1C5` [NALOXONE] returned an AD50 of 2.38 ng.

In general, Ki refers to the equilibrium dissociation constant of an inhibitor or competing ligand from its target. Low values mean higher affinity, high ones lower affinity. Broadly, the inhibition is the relative decrease from the control value, in per cent. The IC50 is the concentration at which inhibition is half-maximal. Take `C=CCN[C@@H](Cc1c(C)cc(O)cc1C)C(=O)N1CCC[C@H]1C(=O)N[C@@H](Cc1c[nH]c2ccccc12)C(=O)N[C@@H](Cc1ccccc1)C(N)=O`: the Ki at Mu-type opioid receptor [3] came to 0.26 nM; in [5] it was 10.3 nM. For the same molecule, the inhibition came to 49% in assay [4] and 37.5% in assay [9]. Moreover, the Ratio pA2 in assay [6] came out at 7.2. Moreover, the inhibition at 0.3 µM in the assay on Hippocampus was 26%. For the same molecule, in [1], the Ratio Ki came to 40. Moreover, the Kb in assay [7] is 47.9 nM; at Mu-type opioid receptor [10], 6.61 nM. Also, the IC50 (in assay [8]; on Mu-type opioid receptor [11]) was > 10000 nM throughout.

Take `Cc1cc(O)cc(C)c1C[C@H](N)C(=O)N1CCC[C@H]1C(=O)N[C@@H](Cc1c[nH]c2ccccc12)C(=O)N[C@@H](Cc1ccccc1)C(N)=O`: the figures for the Ki (on Mu-type opioid receptor [3]; in [5]) were 0.054 nM and 5.6 nM, respectively. In addition, the Ratio Ki in assay [1] was 104. Moreover, the Kb in [7] is 2.51 nM. The IC50 is > 10000 nM in assay [8] and 0.27 nM on Mu-type opioid receptor [11]. For the same molecule, the inhibition in assay [9] was 21.6%.

As for `C=CCN[C@@H](Cc1ccc(O)cc1)C(=O)N1CCC[C@H]1C(=O)N[C@@H](Cc1ccccc1)C(=O)N[C@@H](Cc1ccccc1)C(N)=O`, in assay [1], the Ratio Ki is 57.

On to `C=CCN[C@@H](Cc1c(C)cc(O)cc1C)C(=O)N1CCC[C@H]1C(=O)N[C@@H](Cc1ccccc1)C(=O)N[C@@H](Cc1ccccc1)C(N)=O`, for which the inhibition constant Ki came to 0.45 nM on Mu-type opioid receptor [3] and 560 nM in [5]. Further, the figures for the inhibition in assay [4] and in assay [9] were 49.3% and 42.8%, respectively. For the same molecule, the outcome in the assay on Mus musculus [12] and with Mus musculus [13] was inactive. In [6], the Ratio pA2 came out at 186. Further, the Ratio Ki in assay [1] came to 1240. Moreover, the Kb is 479 nM in assay [7] and 2.57 nM at Mu-type opioid receptor [10]. In addition, the IC50 (in [8]; at Mu-type opioid receptor [11]) was > 10000 nM each time.

The values above are taken from ChEMBL document CHEMBL1146321, “Transformation of mu-opioid receptor agonists into biologically potent mu-opioid receptor antagonists” (Bioorg Med Chem, 2007).
